Measurements taken from ChEMBL document CHEMBL1138502, “Discovery and biological evaluation of novel cyanoguanidine P2X(7) antagonists with analgesic activity in a rat model of neuropathic pain” (J Med Chem, 2009).
Activity calls are given as the source filed them. The calls are words filed in the database; no cut-off is given here.

Assays:
[1] = Bioavailability in rat at 10 umol/kg, ip; assay type: ADME, organism-based; settings: in vivo
P2X purinoceptor 7 [2] = target: T1, P2X purinoceptor 7 (Rattus norvegicus, UniProt Q64663); test: Antagonist activity at rat cloned P2X7 receptor expressed in HEK293 cells assessed as inhibition of calcium flux by FLIPR assay; assay type: functional, cell-based
T1 sequence (Q64663 whole entry): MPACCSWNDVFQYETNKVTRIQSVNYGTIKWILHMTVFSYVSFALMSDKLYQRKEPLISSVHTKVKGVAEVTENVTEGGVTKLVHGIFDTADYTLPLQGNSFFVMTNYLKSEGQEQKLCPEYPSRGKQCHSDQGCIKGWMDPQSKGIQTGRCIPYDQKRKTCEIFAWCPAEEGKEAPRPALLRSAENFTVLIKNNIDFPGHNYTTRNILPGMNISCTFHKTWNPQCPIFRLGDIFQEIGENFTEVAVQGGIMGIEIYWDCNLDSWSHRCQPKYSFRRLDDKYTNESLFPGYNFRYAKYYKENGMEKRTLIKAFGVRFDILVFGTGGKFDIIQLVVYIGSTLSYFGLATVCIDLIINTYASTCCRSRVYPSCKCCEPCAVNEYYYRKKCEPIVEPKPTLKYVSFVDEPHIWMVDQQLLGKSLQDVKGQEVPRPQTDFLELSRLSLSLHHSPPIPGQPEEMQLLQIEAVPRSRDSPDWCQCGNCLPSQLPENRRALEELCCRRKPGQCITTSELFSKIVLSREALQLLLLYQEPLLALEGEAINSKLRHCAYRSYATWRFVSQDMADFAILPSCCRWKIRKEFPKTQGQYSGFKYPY
Method in brief: (§1)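 Calcium influx read on a fluorometric imaging plate reader with Fluo-4 as the calcium-sensing dye. The P2X7 agonist was benzoylbenzoic ATP (BzATP). pIC50 values are the mean of two experiments unless otherwise indicated; some values are the mean of more than two experiments, with standard deviation shown.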

P2X purinoceptor 7 [3] = target: T2, P2X purinoceptor 7 (Homo sapiens, UniProt Q99572); test: Antagonist activity at human cloned P2X7 receptor expressed in HEK293 cells assessed as inhibition of calcium flux by FLIPR assay; assay type: functional, cell-based; method in brief: as §1
T2 sequence (Q99572 whole entry): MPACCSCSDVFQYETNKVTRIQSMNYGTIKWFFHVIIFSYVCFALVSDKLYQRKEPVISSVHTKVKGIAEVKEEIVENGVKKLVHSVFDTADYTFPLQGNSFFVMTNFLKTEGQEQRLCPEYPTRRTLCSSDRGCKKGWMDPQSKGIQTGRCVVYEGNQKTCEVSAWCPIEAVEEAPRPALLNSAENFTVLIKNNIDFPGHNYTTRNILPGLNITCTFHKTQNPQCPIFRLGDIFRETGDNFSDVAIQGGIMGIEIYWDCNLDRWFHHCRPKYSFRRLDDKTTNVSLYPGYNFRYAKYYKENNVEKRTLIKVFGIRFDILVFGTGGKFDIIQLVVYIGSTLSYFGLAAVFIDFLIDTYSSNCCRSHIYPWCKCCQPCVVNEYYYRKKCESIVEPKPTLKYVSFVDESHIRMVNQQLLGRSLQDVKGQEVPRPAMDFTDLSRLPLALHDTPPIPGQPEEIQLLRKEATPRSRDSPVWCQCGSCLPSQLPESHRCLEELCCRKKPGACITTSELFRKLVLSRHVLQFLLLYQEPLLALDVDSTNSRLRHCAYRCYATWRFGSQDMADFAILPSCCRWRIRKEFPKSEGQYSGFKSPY

[4] = target: T3, P2X purinoceptor 4 (Homo sapiens) (UniProt Q99571); test: Activity at P2X4 receptor up to 10 uM
T3 sequence (whole entry): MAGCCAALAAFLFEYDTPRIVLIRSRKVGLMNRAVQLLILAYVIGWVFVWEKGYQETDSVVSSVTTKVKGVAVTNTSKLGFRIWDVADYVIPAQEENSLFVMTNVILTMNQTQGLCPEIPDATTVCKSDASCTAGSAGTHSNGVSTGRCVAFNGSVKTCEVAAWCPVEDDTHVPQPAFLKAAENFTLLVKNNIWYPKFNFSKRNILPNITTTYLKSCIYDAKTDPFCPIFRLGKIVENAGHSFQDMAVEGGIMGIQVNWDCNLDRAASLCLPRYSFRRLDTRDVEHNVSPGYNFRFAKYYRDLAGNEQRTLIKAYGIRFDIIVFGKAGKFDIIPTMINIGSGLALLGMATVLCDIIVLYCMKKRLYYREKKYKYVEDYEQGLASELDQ

[5] = target: P2Y purinoceptor 2 (Homo sapiens) (UniProt P41231); test: Activity at P2Y2 receptor up to 10 uM
[6] = target: T4, P2X purinoceptor 3 (Homo sapiens) (UniProt P56373); test: Activity at P2X3 receptor up to 10 uM
T4 sequence (whole entry): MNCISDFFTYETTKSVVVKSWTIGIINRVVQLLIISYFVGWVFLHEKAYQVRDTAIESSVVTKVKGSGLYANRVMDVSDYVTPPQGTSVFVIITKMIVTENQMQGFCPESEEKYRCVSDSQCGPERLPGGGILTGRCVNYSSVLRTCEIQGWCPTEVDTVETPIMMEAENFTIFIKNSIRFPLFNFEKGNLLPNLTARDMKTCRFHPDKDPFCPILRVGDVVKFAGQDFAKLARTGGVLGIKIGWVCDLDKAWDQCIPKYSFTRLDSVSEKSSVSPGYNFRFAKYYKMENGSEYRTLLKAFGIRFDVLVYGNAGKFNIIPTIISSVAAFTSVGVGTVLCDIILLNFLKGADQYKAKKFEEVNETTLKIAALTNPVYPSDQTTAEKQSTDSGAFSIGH

Rattus norvegicus [7] = test: Antinociceptive activity in ip dosed rat L5-L6 spinal nerve ligation model of neuropathic pain assessed as reduction in tactile allodynia; assay type: functional; set-up: Activity: scale not given: the % may be the effect or the level left; settings: for ED50: Rattus norvegicus, Spinal nerve, ip
Method in brief: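 Intraperitoneal dosing in rats with L5-L6 spinal nerve ligation (Chung model). Tactile allodynia was measured by von Frey testing. ED50 in µmol/kg and maximum efficacy (%) are the mean of six animals.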

[8] = Oral bioavailability in rat; assay type: ADME, organism-based; settings: in vivo
[9] = Selectivity for P2X7 receptor over potassium channel
Rattus norvegicus [10] = test: Antiallodynic activity in rat L5-L6 spinal nerve ligation model of neuropathic pain assessed as inhibition of mechanical allodynia at 100 umol/kg, po single administration; assay type: functional; set-up: scale not given: the % may be the effect or the level left
Method in brief: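 Chung-model rats (L5-L6 spinal nerve ligation) were given a single oral dose, with 5% DMSO/PEG as vehicle. Mechanical allodynia was read by von Frey testing and expressed as % effect ± SEM, N = 6 per group, compared with vehicle.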

Rattus norvegicus [11] = test: Antiallodynic activity in rat L5-L6 spinal nerve ligation model of neuropathic pain assessed as inhibition of mechanical allodynia at 100 umol/kg, po administered twice daily for 4 days once on day 5; assay type: functional; set-up: scale not given: the % may be the effect or the level left
Method in brief: (§2)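 Rats with L5-L6 spinal nerve ligation (Chung model) received vehicle (5% DMSO/PEG) or compound at 100 µmol/kg orally twice a day for four days. On day 5, vehicle or compound was given orally 1 h before von Frey testing for mechanical allodynia. Results are % effect ± SEM, N = 6 per group, with P vs the respective vehicle group.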

Rattus norvegicus [12] = test: Antiallodynic activity in rat L5-L6 spinal nerve ligation model of neuropathic pain assessed as inhibition of mechanical allodynia after chronic administration of vehicle twice daily for 4 days followed by acute dose of 100 umol/kg, po on day 5; assay type: functional; set-up: scale not given: the % may be the effect or the level left; method in brief: as §2

Chain of P2Y purinoceptor 2 (Homo sapiens) (P41231 whole entry): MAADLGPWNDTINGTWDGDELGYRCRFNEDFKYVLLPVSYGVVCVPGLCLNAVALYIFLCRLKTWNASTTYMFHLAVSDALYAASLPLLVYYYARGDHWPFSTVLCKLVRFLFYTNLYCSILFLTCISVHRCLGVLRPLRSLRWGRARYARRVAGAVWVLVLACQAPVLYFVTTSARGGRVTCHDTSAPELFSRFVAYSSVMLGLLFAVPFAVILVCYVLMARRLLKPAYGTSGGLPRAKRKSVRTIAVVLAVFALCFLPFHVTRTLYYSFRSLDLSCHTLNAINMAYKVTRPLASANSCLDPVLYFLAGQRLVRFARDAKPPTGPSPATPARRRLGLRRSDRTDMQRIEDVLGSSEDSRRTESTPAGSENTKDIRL

| SMILES | IC50 (P2X purinoceptor 7 [2]) | IC50 (P2X purinoceptor 7 [3]) | other results |
| --- | --- | --- | --- |
| COc1ccc(CC(=O)NC(NC(=NC#N)Nc2ccccc2C)C(C)(C)C)cc1OC (stereo in doubt; 13) | 12.6 nM | 126 nM | bioavailability [1]: 90% |
| COc1ccc(CC(=O)NC(N/C(=N/C#N)Nc2cc(C)ccc2C)C(C)(C)C)cc1OC (stereo unspecified) | – | – | Activity [4]: inactive; Activity [5]: inactive; Activity [6]: inactive |
| COc1ccc(CC(=O)NC(N/C(=N/C#N)Nc2cccc3ncccc23)C(C)(C)C)cc1OC (stereo unspecified) | – | 39.8 nM | bioavailability [1]: 79%; Activity [4]: inactive; Activity (Rattus norvegicus [7]): 65%; ED50 (Rattus norvegicus [7]): 41 µmol/kg; Activity [5]: inactive; Activity [6]: inactive |
| Cc1ncccc1N/C(=N\C#N)NC(NC(=O)Cc1ccc(F)cc1)C(C)(C)C (stereo unspecified) | 398 nM | 100 nM | bioavailability [1]: 52%; Activity (Rattus norvegicus [7]): 0%; ED50 (Rattus norvegicus [7]): > 300 µmol/kg |
| Cc1ncccc1NC(=NC(NC(=O)Cc1ccc(Cl)cc1)C(C)(C)C)NC#N (stereo unspecified) | 39.8 nM | 31.6 nM | bioavailability [1]: 54%; bioavailability [8]: 36% |
| COc1ccc(CC(=O)NC(N=C(NC#N)NCc2ccccc2Cl)C(C)(C)C)cc1OC (stereo unspecified) | 200 nM | 631 nM | – |
| COc1ccc(CC(=O)NC(N=C(NC#N)Nc2cc(F)cc(F)c2)C(C)(C)C)cc1OC (stereo unspecified) | 316 nM | 398 nM | – |
| COc1ccc(CC(=O)NC(N/C(=N/C#N)Nc2ccccc2C)C(C)(C)C)cc1 (stereo unspecified) | 31.6 nM | 63.1 nM | – |
| Cc1ccc(CC(=O)NC(NC(=NC#N)Nc2cccnc2C)C(C)(C)C)cc1F (stereo unspecified) | 200 nM | 63.1 nM | – |
| COc1ccc(C(=O)NC(N=C(NC#N)Nc2ccccc2C)C(C)(C)C)cc1 (stereo unspecified) | 2510 nM | 7940 nM | – |
| Cc1ccccc1N/C(=N\C#N)NC(NC(=O)Cc1ccccc1)C(C)(C)C (stereo unspecified) | 316 nM | 31600 nM | – |
| CC(Cl)(Cl)C(NC(=O)c1ccc(Cl)cc1)N/C(=N/C#N)Nc1cccnc1Cl (stereo unspecified) | – | – | Selectivity ratio [9]: 100 |
| COc1ccc(CC(=O)NC(N/C(=N/C#N)Nc2cccnc2Cl)C(C)(C)C)cc1OC (stereo unspecified) | 39.8 nM | 79.4 nM | – |
| COc1ccc(CC(=O)NC(NC(=NC#N)Nc2ccccc2Cl)C(C)(C)C)cc1OC (stereo unspecified) | 7.94 nM | 63.1 nM | – |
| CC(Cl)(Cl)C(NC(=O)c1ccc(Cl)cc1)NC(=NC#N)Nc1cccnc1Cl (stereo unspecified) | 126 nM | 63.1 nM | – |
| Cc1ncccc1N/C(=N\C#N)NC(NC(=O)Cc1ccc(Cl)cc1)C(C)(C)C (stereo unspecified) | – | – | Activity (Rattus norvegicus [10]): 45%; Activity (Rattus norvegicus [11]): 61%; Activity [4]: inactive; Activity (Rattus norvegicus [7]): 82%; ED50 (Rattus norvegicus [7]): 38 µmol/kg; Activity (Rattus norvegicus [12]): 44%; Activity [5]: inactive; Activity [6]: inactive |
| COc1ccc(CC(=O)NC(N=C(NC#N)Nc2cc(C)ccc2C)C(C)(C)C)cc1OC (stereo unspecified) | 3.16 nM | 63.1 nM | – |
